In general, IC50 refers to the concentration that gives 50% inhibition. Read a high IC50 as a need for much substance.

The test system of one test is Plasmodium falciparum. As to the kind of experiment: Antimalarial activity against Plasmodium falciparum 3D7 by Giemsa staining. The format is functional, organism-based. The gist of the method: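 P. falciparum 3D7 clone grown in human erythrocyte culture (Trager–Jensen) in 24-well plates. Compounds dissolved in DMSO (final <0.5%) and diluted in RPMI 1640 with 10% human plasma, 25 mM HEPES and 25 mM NaHCO₃ to final 10, 1, 0.1, 0.01, 0.001 µg/mL. Growth read from MeOH-fixed, Giemsa-stained smears; IC50 = 50% growth inhibition versus untreated control.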

For another test, the system named is HL-60 (Homo sapiens). The test can be described thus: Cytotoxicity against human HL-60 cells.

Where only a bound is given, the exact number is not on record here.

As to `Cc1cc2c3c(cc(=O)cc-3o1)CC(C)O2` (configuration not stated), the figures for the IC50 in the test on Plasmodium falciparum and in the test with HL-60 (Homo sapiens) were 2.3 µM and over 100 µM, respectively.
In the case of `CC(=O)Cc1cc(O)cc2oc(C)cc(=O)c12`, the IC50 in the test with Plasmodium falciparum is 8.6 µM; in the test on HL-60 (Homo sapiens), over 100 µM.
On the same counts, the results for `Cc1cc2cc(=O)cc3oc(C)cc(o1)c23` [ANHYDROBARAKOL] are 4.7 µM and over 100 µM.
In the case of `Cc1cc2cc(O)cc3c2c(n1)CC(C)O3` (configuration not stated) [CASSIARIN C], the values for the IC50 with Plasmodium falciparum and in the test on HL-60 (Homo sapiens) were 24.2 µM and over 100 µM, respectively.
The corresponding values for `CC(=O)Cc1cc(O)cc2oc(CC3(C)Cc4nc(C)cc5cc(O)cc(c45)O3)cc(=O)c12` (configuration not stated) [CASSIARIN D] are 3.6 µM and over 100 µM.
Consider `Cc1cc2cc(O)cc3c2c(n1)C=C(CC1(C)Cc2nc(C)cc4cc(O)cc(c24)O1)O3` (configuration not stated) [CASSIARIN E], for which the IC50 in the test on Plasmodium falciparum is 7.3 µM; in the test with HL-60 (Homo sapiens), over 100 µM.
